# ChEMBL document CHEMBL1817664, “Modulation of cell differentiation, proliferation, and tumor growth by dihydrobenzyloxopyrimidine non-nucleoside reverse transcriptase inhibitors” (2011)
# Activity calls are given as the source filed them. The calls are words filed in the database; no cut-off is given here.
# What was measured:
# A-375 [1] = assay: Antiproliferative activity against human A375 cells assessed as cell growth at 25 uM after 96 hrs by trypan blue assay; format: functional; settings: A-375, 96 h, read-out: Activity
# Summary of the method: (§1)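 A375 melanoma cells grown in DMEM with 10% FCS at 37 °C, 5% CO2; compounds added in DMSO after 56 h (DMSO 0.005% final for controls). Medium with drug renewed every 48 h. After 96 h, cells harvested and Coulter-counted, with trypan blue exclusion for viability. Counts given as % of DMSO controls; data pooled from three experiments.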
# A-375 [2] = assay: Induction of apoptosis in human A375 cells seeded as high density at 20 uM after 96 hrs by propidium iodide staining-based FACS analysis
# A-375 [3] = assay: Antiproliferative activity against human A375 cells at 20 uM after 96 hrs by trypan blue assay; format: functional
# Summary of the method: (§2)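 A375 cells plated at (20-50) × 10^3 per 35 mm dish in DMEM/10% FCS. Drug in DMSO added, renewed every 48 h; DMSO alone for controls. After 48 or 96 h, viable cells counted twice per sample by Coulter counter, with trypan blue check. Cells at time t divided by cells seeded, relative to DMSO control as 100%. Mean and SD: four experiments for dose series (5, 10, 20 μM, 96 h), three for time course (5 or 10 μM).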
# A-375 [4] = assay: Induction of human A375 cell differentiation assessed as formation of vimentin intermediate filament at 20 uM after 96 hrs by immunofluorescence analysis; format: functional, cell-based
# Summary of the method: (§3)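 A375 cells cultured 96 h with drug, then fixed in 4% paraformaldehyde for 10 min and permeabilized in 0.2% Triton X-100/PBS for 5 min. Immunostained for tubulin and vimentin, nuclei counterstained with DAPI.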
# A-375 [5] = assay: Induction of morphological differentiation in human A375 cells assessed as dentritic-like extension at 5 to 10 uM after 96 hrs by phase contrast microscopy
# A-375 [6] = assay: Induction of human A375 cell differentiation assessed as microtubule reorganization at 20 uM after 96 hrs by immunofluorescence analysis; format: functional, cell-based; summary of the method: as §3
# A-375 [7] = assay: Antiproliferative activity against human A375 cells at 5 to 10 uM by trypan blue assay; format: functional, cell-based; settings: TDE = time-dependent effect; summary of the method: as §2
# A-375 [8] = assay: Induction of apoptosis in human A375 cells seeded as low density at 20 uM after 96 hrs by propidium iodide staining-based FACS analysis
# A-375 [9] = assay: Antiproliferative activity against human A375 cells assessed as cell growth at 350 uM after 96 hrs by trypan blue assay; format: functional; settings: A-375, 96 h, read-out: Activity
# Summary of the method: (§4)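 A375 melanoma cells were grown in DMEM with 10% FCS, 2 mM L-glutamine and penicillin/streptomycin at 37 °C in 5% CO2, and plated at (20–50) × 10^3 cells per 35 mm plate. Once adherent (56 h), compound in DMSO was added (DMSO 0.005% final), with fresh drug medium every 48 h. After 96 h, viable cells were counted twice by Coulter counter, with trypan blue exclusion. Results are % of DMSO control, pooled from three experiments.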
# A-375 [10] = assay: Antiproliferative activity against human A375 cells at 350 uM after 96 hrs by trypan blue assay; format: functional; summary of the method: as §4
# A-375 [11] = assay: Antitumor activity against human A375 cells xenografted in athymic nude Harlan mouse assessed as reduced tumor growth at 20 mg/kg, ip administered daily 5 days pre week measured every other day
# A-375 [12] = assay: Antiproliferative activity against human A375 cells assessed as cell growth at 15 uM after 96 hrs by trypan blue assay; format: functional; settings: A-375, 96 h, read-out: Activity; summary of the method: as §1
# A-375 [13] = assay: Antiproliferative activity against human A375 cells after 96 hrs by trypan blue assay; format: functional, cell-based; summary of the method: as §1
# A-375 [14] = assay: Antiproliferative activity against human A375 cells assessed as morphological changes at 5 to 10 uM after 96 hrs by phase contrast microscopy; format: functional, cell-based
# Summary of the method: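 A375 cultures in DMEM/10% FCS exposed to 5, 7.5 or 10 μM drug in DMSO; DMSO-only controls. Dendritic-like extensions scored under phase-contrast or bright-field microscopy.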
# A-375 [15] = assay: Induction of apoptosis in human A375 cells assessed as necrotic cells at 25 uM after 96 hrs by propidium iodide staining-based FACS analysis; format: functional, cell-based
# A-375 [16] = assay: Induction of apoptosis in human A375 cells after 96 hrs by propidium iodide staining-based FACS analysis; format: functional, cell-based
# Summary of the method: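 A375 cells seeded at low (100 000) or high (300 000) density per 25 cm2 flask and cultured 96 h with 20 μM compound. Harvested for biparametric FACS: DNA content by PI uptake (linear) against side scatter (log); at least 10 000 cells per sample. Apoptotic fraction given as mean and SD of three experiments.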
smiles,measurement,setting,value
CCC(c1cc(=O)[nH]c(S)n1)c1c(F)cccc1F (stereo not drawn),growth at 25 µM,A-375 [1],100%
CCC(C)Sc1nc([C@@H](CC)c2c(F)cccc2F)c(C)c(=O)[nH]1 (stereo partly drawn),Activity,A-375 [2],Active
same,Activity,A-375 [3],70%
same,Activity,A-375 [4],Active
same,Activity,A-375 [5],Active
same,Activity,A-375 [6],Active
same,Activity,A-375 [7],tde
same,Activity,A-375 [8],inactive
Cc1ccnc2c1NC(=O)c1cccnc1N2C1CC1 [NEVIRAPINE],Activity,A-375 [2],inactive
same,Activity,A-375 [4],Active
same,Activity,A-375 [6],Active
same,growth at 350 µM,A-375 [9],35%
same,Activity,A-375 [10],50%
same,Activity,A-375 [8],inactive
CCC(c1cc(O)nc(SC(C)C)n1)c1c(F)cccc1F (stereo not drawn),growth at 25 µM,A-375 [1],19%
CCC(c1nc(SC(C)C)[nH]c(=O)c1C)c1c(F)cccc1F (stereo not drawn),growth at 25 µM,A-375 [1],12%
CCC(c1nc(S)[nH]c(=O)c1C)c1c(F)cccc1F (stereo not drawn),growth at 25 µM,A-375 [1],76%
CCC(c1cc(=O)[nH]c(SC)n1)c1c(F)cccc1F (stereo not drawn),growth at 25 µM,A-375 [1],13%
CCC(C)Sc1nc([C@H](CC)c2c(F)cccc2F)c(C)c(=O)[nH]1 (stereo partly drawn),Activity,A-375 [2],Active
same,Activity,A-375 [3],70%
same,Activity,A-375 [4],Active
same,Activity,A-375 [11],Active
same,Activity,A-375 [5],Active
same,Activity,A-375 [6],Active
same,Activity,A-375 [7],tde
same,Activity,A-375 [8],inactive
CCC(c1nc(SC2CCCC2)[nH]c(=O)c1C)c1c(F)cccc1F (stereo not drawn),growth at 25 µM,A-375 [1],5%
O=C1Nc2ccc(Cl)cc2[C@@](C#CC2CC2)(C(F)(F)F)O1 [EFAVIRENZ],Activity,A-375 [11],Active
same,growth at 15 µM,A-375 [12],51%
CCC(c1nc(SC)[nH]c(=O)c1C)c1c(F)cccc1F (stereo not drawn),growth at 25 µM,A-375 [1],40%
CCC(C)Sc1nc(C(CC)c2c(F)cccc2F)cc(=O)[nH]1 (stereo not drawn),growth at 25 µM,A-375 [1],13%
CCC(C)Sc1nc(C(CC)c2c(F)cccc2F)c(C)c(=O)[nH]1 (mixture of isomers),Activity,A-375 [13],Dose-dependent effect
same,Activity,A-375 [11],Active
same,Activity,A-375 [14],Active
same,growth at 25 µM,A-375 [1],5%
same,Activity,A-375 [15],Active
same,Activity,A-375 [16],Dose-dependent effect
CCC(c1cc(O)nc(SC2CCCC2)n1)c1c(F)cccc1F (stereo not drawn),growth at 25 µM,A-375 [1],22%
